The RNAGym collection of RNA variant scans (doi:10.1126/science.aae0568)
This sample holds only a part of the variants without activity.

B1: tRNA (parent)
chain: GUUCCGUUGGCGUAAUGGUAACGCGUCUCCCUCCUAAGGAGAAGACUGCGGGUUCGAGUCCCGUACGGAACG

Variants of: B1
Assay: yeast fitness relative to wild type (ratio to wild type); higher = fitter; tRNA-Arg(CCU), competitive growth, 37 C, YPD
How it was run: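 For this measurement, the tRNA-Arg(CCU) gene was varied by chemical synthesis at a 3% per-site mutation rate across 69 sites, and each variant was placed at the native genomic locus in Saccharomyces cerevisiae. The pooled strains went through a 24-hour competition in YPD at 37°C in six parallel replicates, with amplicons from start and end populations read by 100-nucleotide paired-end sequencing. Darwinian fitness relative to wild type followed from the change in each genotype's frequency. Genotypes needed ≥ 100 starting reads, and estimates < 0.5 were set to 0.5.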

Variant | yeast fitness
GUUCCGUUGGCGUAAUGGUAACGCGUCUCCCUCCUAAGGAGAAGACUGCGGGUUCAAGUCCCGUACAGCACG | 0.797
GUUCCGUUGGCGUAAUGGUAACGCGUCUCCCUCCUAAGGAGAAGACUGCGGGUUCAAGUCCCGUACCGAACG | 0.812
GUUCCGUUGGCGUAAUGGUAACGCGUCUCCCUCCUAAGGAGAAGACUGCGGGUUCAAGGCCCGUACGGAACG | 0.762
GUUCCGUUGGCGUAAUGGUAACGCGUCUCCCUCCUAAGGAGAAGACUGCGGGUUCAAGUCCCGCACGGAACG | 1.01
GUUCCGUUGGCGUAAUGGUAACGCGUCUCCCUCCUAAGGAGAAGACUGCGGGUUCCCGUCCCGUACGGAGCG | 0.594
GUUCCGUUGGCGUAAUGGUAACGCGUCUCCCUCCUAAGGAGAAGACUGCGGGUUCCGGUCCCGUACGGCACG | ≤ 0.5
GUUCCGUUGGCGUAAUGGUAACGCGUCUCCCUCCUAAGGAGAAGACUGCGGGUUCCGGUCGCGUAUGGGACG | ≤ 0.5
GUUCCGUUGGCGUAAUGGUAACGCGUCUCCCUCCUAAGGAGAAGACUGCGGGUUCCGGUCCCGUACGUAACG | ≤ 0.5
GUUCCGUUGGCGUAAUGGUAACGCGUCUCCCUCCUAAGGAGAAGACUGCGGGUUCCUGUCCCGUACGGAACG | 0.562
GUUCCGUUGGCGUAAUGGUAACGCGUCUCCCUCCUAAGGAGAAGACUGCGGGUUCCAGUCCCGUGCGGAACG | 0.606
GUUCCGUUGGCGUAAUGGUAACGCGUCUCCCUCCUAAGGAGAAGACUGCGGGUUCCAGUCCCGUACGGUACG | 0.671
GUUCCGUUGGCGUAAUGGUAACGCGUCUCCCUCCUAAGGAGAAGACUGCGGGUUCCAGUCCCGUACGGACCG | 0.813
GUUCCGUUGGCGUAAUGGUAACGCGUCUCCCUCCUAAGGAGAAGACUGCGGGUUCCAGUCACGUACGGAACG | ≤ 0.5
GUUCCGUUGGCGUAAUGGUAACGCGUCUCCCUCCUAAGGAGAAGACUGCGGGUUCCAGUCCAGUACGGAACG | 0.563
GUUCCGUUGGCGUAAUGGUAACGCGUCUCCCUCCUAAGGAGAAGACUGCGGGUUCCAGUCCUGUACGGAUCG | 0.598
GUUCCGUUGGCGUAAUGGUAACGCGUCUCCCUCCUAAGGAGAAGACUGCGGGUUCCAGUCCCGUAAGGAACG | 0.567
GUUCCGUUGGCGUAAUGGUAACGCGUCUCCCUCCUAAGGAGAAGACUGCGGGUUCCAGUCCCGUAUGGAACG | 0.699
GUUCCGUUGGCGUAAUGGUAACGCGUCUCCCUCCUAAGGAGAAGACUGCGGGUUCCAGUCCCGUACAGAACG | 0.592
GUUCCGUUGGCGUAAUGGUAACGCGUCUCCCUCCUAAGGAGAAGACUGCGGGUUCCAGUCCCGUACAGACCG | 0.527
GUUCCGUUGGCGUAAUGGUAACGCGUCUCCCUCCUAAGGAGAAGACUGCGGGUUCCAGUCCCGUACUGAACG | 0.524
GUUCCGUUGGCGUAAUGGUAACGCGUCUCCCUCCUAAGGAGAAGACUGCGGGUUCCAGUCCCGUACGCAACG | 0.716
GUUCCGUUGGCGUAAUGGUAACGCGUCUCCCUCCUAAGGAGAAGACUGCGGGUUCCAGACCCGUGCGGAACG | 0.571
GUUCCGUUGGCGUAAUGGUAACGCGUCUCCCUCCUAAGGAGAAGACUGCGGGUUCCAGCCCCGUACGGAACG | 0.607
GUUCCGUUGGCGUAAUGGUAACGCGUCUCCCUCCUAAGGAGAAGACUGCGGGUUCCAGGCCCGUACGGAACG | 0.693
GUUCCGUUGGCGUAAUGGUAACGCGUCUCCCUCCUAAGGAGAAGACUGCGGGUUCUGGUCCCGUACGUAACG | ≤ 0.5

Variant | yeast fitness
GUUCCGUUGGCGUAAUGGUAACGCGUCUCCCUCCUAAGGAGAAGACUGCGGGUUCUAGGCCCGUACGGAGCG | ≤ 0.5
GUUCCGUUGGCGUAAUGGUAACGCGUCUCCCUCCUAAGGAGAAGACUGCGGGUUCGCGUCCCGUCCGGAACG | 0.594
GUUCCGUUGGCGUAAUGGUAACGCGUCUCCCUCCUAAGGAGAAGACUGCGGGUUCGCGUCCCGUUGGGAACG | ≤ 0.5
GUUCCGUUGGCGUAAUGGUAACGCGUCUCCCUCCUAAGGAGAAGACUGCGGGUUCGCGUCCCGUACGGUACG | 0.605
GUUCCGUUGGCGUAAUGGUAACGCGUCUCCCUCCUAAGGAGAAGACUGCGGGUUCGCGUCCCGUACGGACCG | 0.676
GUUCCGUUGGCGUAAUGGUAACGCGUCUCCCUCCUAAGGAGAAGACUGCGGGUUCGCGUCCCGUACGGAUCG | 0.679
GUUCCGUUGGCGUAAUGGUAACGCGUCUCCCUCCUAAGGAGAAGACUGCGGGUUCGCGUCACGUACAGAACG | 0.56
GUUCCGUUGGCGUAAUGGUAACGCGUCUCCCUCCUAAGGAGAAGACUGCGGGUUCGCGUCUCGUACGGAACG | 0.656
GUUCCGUUGGCGUAAUGGUAACGCGUCUCCCUCCUAAGGAGAAGACUGCGGGUUCGCGUCUCGUACGGAUCG | ≤ 0.5
GUUCCGUUGGCGUAAUGGUAACGCGUCUCCCUCCUAAGGAGAAGACUGCGGGUUCGCGUCUCGUAUGGCACG | ≤ 0.5
GUUCCGUUGGCGUAAUGGUAACGCGUCUCCCUCCUAAGGAGAAGACUGCGGGUUCGCGUCCAGUCCGGAACG | ≤ 0.5
GUUCCGUUGGCGUAAUGGUAACGCGUCUCCCUCCUAAGGAGAAGACUGCGGGUUCGCGUCCAGUAAGGAACG | ≤ 0.5
GUUCCGUUGGCGUAAUGGUAACGCGUCUCCCUCCUAAGGAGAAGACUGCGGGUUCGCGUCCGGUACGGAACG | 0.818
GUUCCGUUGGCGUAAUGGUAACGCGUCUCCCUCCUAAGGAGAAGACUGCGGGUUCGCGUCCCGUAAGGAACG | 0.624
GUUCCGUUGGCGUAAUGGUAACGCGUCUCCCUCCUAAGGAGAAGACUGCGGGUUCGCGUCCCGUAUGGAACG | 0.652
GUUCCGUUGGCGUAAUGGUAACGCGUCUCCCUCCUAAGGAGAAGACUGCGGGUUCGCAUCCCGUACGGAACG | 0.696
GUUCCGUUGGCGUAAUGGUAACGCGUCUCCCUCCUAAGGAGAAGACUGCGGGUUCGCAUCCCGUACGGACCG | ≤ 0.5
GUUCCGUUGGCGUAAUGGUAACGCGUCUCCCUCCUAAGGAGAAGACUGCGGGUUCGCCUCCCGUACGGAACG | 0.77
GUUCCGUUGGCGUAAUGGUAACGCGUCUCCCUCCUAAGGAGAAGACUGCGGGUUCGCCGCCCGUAUGGAACG | 0.606
GUUCCGUUGGCGUAAUGGUAACGCGUCUCCCUCCUAAGGAGAAGACUGCGGGUUCGCGUCCCAUACGGAACG | 0.558
GUUCCGUUGGCGUAAUGGUAACGCGUCUCCCUCCUAAGGAGAAGACUGCGGGUUCGCGUCCCGUACAGAACG | 0.504
GUUCCGUUGGCGUAAUGGUAACGCGUCUCCCUCCUAAGGAGAAGACUGCGGGUUCGCGUCCCGUACUGAACG | 0.516
GUUCCGUUGGCGUAAUGGUAACGCGUCUCCCUCCUAAGGAGAAGACUGCGGGUUCGCGUCCCGUACGCAACG | 0.729
GUUCCGUUGGCGUAAUGGUAACGCGUCUCCCUCCUAAGGAGAAGACUGCGGGUUCGCGUCCCGAACGGAACG | 0.707
GUUCCGUUGGCGUAAUGGUAACGCGUCUCCCUCCUAAGGAGAAGACUGCGGGUUCGGGUCCCGUUCGGAACG | 0.699

Variant | yeast fitness
GUUCCGUUGGCGUAAUGGUAACGCGUCUCCCUCCUAAGGAGAAGACUGCGGGUUCGGGUCCCGUACGGAUCG | 0.937
GUUCCGUUGGCGUAAUGGUAACGCGUCUCCCUCCUAAGGAGAAGACUGCGGGUUCGGGUACCGUACGGAACG | 0.636
GUUCCGUUGGCGUAAUGGUAACGCGUCUCCCUCCUAAGGAGAAGACUGCGGGUUCGGGUGCCGUACGGAACG | 0.641
GUUCCGUUGGCGUAAUGGUAACGCGUCUCCCUCCUAAGGAGAAGACUGCGGGUUCGGGUUCCGUACGGAACG | 0.838
GUUCCGUUGGCGUAAUGGUAACGCGUCUCCCUCCUAAGGAGAAGACUGCGGGUUCGGGUUCCGUACGGAUCG | ≤ 0.5
GUUCCGUUGGCGUAAUGGUAACGCGUCUCCCUCCUAAGGAGAAGACUGCGGGUUCGGGUCGCGUACGGAACG | 0.61
GUUCCGUUGGCGUAAUGGUAACGCGUCUCCCUCCUAAGGAGAAGACUGCGGGUUCGGGUCGAGUACGGAACG | 0.633
GUUCCGUUGGCGUAAUGGUAACGCGUCUCCCUCCUAAGGAGAAGACUGCGGGUUCGGGUCGCGUAUGGAACG | ≤ 0.5
GUUCCGUUGGCGUAAUGGUAACGCGUCUCCCUCCUAAGGAGAAGACUGCGGGUUCGGGUCUCGUACGGAACG | 0.699
GUUCCGUUGGCGUAAUGGUAACGCGUCUCCCUCCUAAGGAGAAGACUGCGGGUUCGGGUCCGGUAUGGAACG | 0.596
GUUCCGUUGGCGUAAUGGUAACGCGUCUCCCUCCUAAGGAGAAGACUGCGGGUUCGGGUCCCGUAAGGAACG | 0.652
GUUCCGUUGGCGUAAUGGUAACGCGUCUCCCUCCUAAGGAGAAGACUGCGGGUUCGGGUCCCGUAGGGAACG | 0.783
GUUCCGUUGGCGUAAUGGUAACGCGUCUCCCUCCUAAGGAGAAGACUGCGGGUUCGGGUCCCGUAGGGUACG | ≤ 0.5
GUUCCGUUGGCGUAAUGGUAACGCGUCUCCCUCCUAAGGAGAAGACUGCGGGUUCGGAUACCGUAUGGAACG | 0.595
GUUCCGUUGGCGUAAUGGUAACGCGUCUCCCUCCUAAGGAGAAGACUGCGGGUUCGGGUCCCAUACGGAACG | 0.879
GUUCCGUUGGCGUAAUGGUAACGCGUCUCCCUCCUAAGGAGAAGACUGCGGGUUCGGGUCCCGUACAGAUCG | ≤ 0.5
GUUCCGUUGGCGUAAUGGUAACGCGUCUCCCUCCUAAGGAGAAGACUGCGGGUUCGGGUCCCGUACCGAACG | 0.932
GUUCCGUUGGCGUAAUGGUAACGCGUCUCCCUCCUAAGGAGAAGACUGCGGGUUCGGGUCCCGUACGAAACG | 0.944
GUUCCGUUGGCGUAAUGGUAACGCGUCUCCCUCCUAAGGAGAAGACUGCGGGUUCGGGUCCCGUACGCAACG | 0.857
GUUCCGUUGGCGUAAUGGUAACGCGUCUCCCUCCUAAGGAGAAGACUGCGGGUUCGGGACCUGUACGGAACG | ≤ 0.5
GUUCCGUUGGCGUAAUGGUAACGCGUCUCCCUCCUAAGGAGAAGACUGCGGGUUCGGGCCCCGUACGGAGCG | 0.684
GUUCCGUUGGCGUAAUGGUAACGCGUCUCCCUCCUAAGGAGAAGACUGCGGGUUCGGGUCCCGAACGGAACG | 0.755
GUUCCGUUGGCGUAAUGGUAACGCGUCUCCCUCCUAAGGAGAAGACUGCGGGUUCGGGUCCCGCACGGAACG | 0.979
GUUCCGUUGGCGUAAUGGUAACGCGUCUCCCUCCUAAGGAGAAGACUGCGGGUUCGGGUCCCGGACGGAACG | 0.841
GUUCCGUUGGCGUAAUGGUAACGCGUCUCCCUCCUAAGGAGAAGACUGCGGGUUCGUGUCCCGUCCGGAACG | 0.865
